Reference: PMC12120886 (Plant Biotechnology Journal, 2025)

Key:
[1] = test system: LcTPS3; assay: malachite green phosphate-release assay, Michaelis-Menten fit; assay type: biochemical, Liriodendron chinense; conditions: 5 mM MgCl2, 50 mM MOPS pH 7.0 (optimum printed as pH 7.5), 35 °C, FPP 0-25 μM
Procedure, shortened: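 Recombinant His-tagged enzyme was expressed from pET-28a(+) in E. coli BL21(DE3) pLysS, induced with 1 mM IPTG at 16 °C for 16 h, and bead-purified. FPP (0–25 μM) was reacted with 5 mM MgCl2 in 50 mM MOPS pH 7.0 at 35 °C for 15 min. Phosphatase-released phosphate was read by malachite green at 620 nm. Km came from a Michaelis–Menten fit of initial velocity versus [FPP].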

[2] = biological target: T1, STpGMAS (Tanacetum parthenium, UniProt F8UL80); assay: GC-MS of germacrene A from yeast expressing the synthase with ERG20; assay type: cell-based; conditions: S. cerevisiae JCR27, endogenous FPP
T1 sequence (F8UL80 1-559): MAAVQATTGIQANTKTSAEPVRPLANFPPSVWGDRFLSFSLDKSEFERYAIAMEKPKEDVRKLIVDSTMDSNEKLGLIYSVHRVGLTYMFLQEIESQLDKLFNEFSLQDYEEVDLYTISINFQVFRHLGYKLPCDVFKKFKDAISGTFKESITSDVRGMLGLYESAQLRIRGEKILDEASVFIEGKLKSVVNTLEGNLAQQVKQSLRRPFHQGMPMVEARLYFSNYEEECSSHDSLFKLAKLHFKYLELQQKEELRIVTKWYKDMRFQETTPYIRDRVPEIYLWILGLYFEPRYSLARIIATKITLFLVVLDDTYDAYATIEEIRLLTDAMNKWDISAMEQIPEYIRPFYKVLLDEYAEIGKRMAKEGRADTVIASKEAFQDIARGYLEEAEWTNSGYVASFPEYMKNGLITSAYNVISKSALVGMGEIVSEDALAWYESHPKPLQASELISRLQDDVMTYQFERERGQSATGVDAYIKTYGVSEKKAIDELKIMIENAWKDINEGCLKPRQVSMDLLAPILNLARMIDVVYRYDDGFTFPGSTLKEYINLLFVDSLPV

[3] = biological target: T2, LsLTC2 (Lactuca sativa, UniProt Q8S3A5); assay: as above; assay type: cell-based; conditions: S. cerevisiae JCR27, endogenous FPP
T2 sequence (Q8S3A5 1-557): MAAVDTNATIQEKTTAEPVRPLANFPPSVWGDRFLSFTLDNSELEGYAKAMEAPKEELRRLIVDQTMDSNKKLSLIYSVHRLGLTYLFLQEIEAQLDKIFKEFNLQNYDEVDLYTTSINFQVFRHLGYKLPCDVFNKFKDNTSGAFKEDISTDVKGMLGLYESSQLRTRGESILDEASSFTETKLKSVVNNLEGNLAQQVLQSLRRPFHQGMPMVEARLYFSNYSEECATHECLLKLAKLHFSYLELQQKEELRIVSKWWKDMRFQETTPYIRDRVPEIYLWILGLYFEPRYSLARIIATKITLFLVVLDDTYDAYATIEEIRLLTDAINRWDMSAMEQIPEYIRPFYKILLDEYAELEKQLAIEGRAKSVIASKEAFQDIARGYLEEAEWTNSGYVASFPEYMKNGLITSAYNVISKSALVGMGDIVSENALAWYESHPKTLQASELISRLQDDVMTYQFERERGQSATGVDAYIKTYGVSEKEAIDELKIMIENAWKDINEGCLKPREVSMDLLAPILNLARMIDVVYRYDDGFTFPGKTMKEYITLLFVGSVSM

Km [1]: 17.7 ± 0.47 µM
Compound: CC(C)=CCC/C(C)=C/CC/C(C)=C/COP(=O)(O)OP(=O)(O)O [FPP]
GC-MS of germacrene A from yeast expressing the synthase with ERG20 [2]: co‐expressed LcTPS3, NPGAS, LsLTC2 and STpGMAS with a yeast–derived farnesyl diphosphate synthase (EGR20)
GC-MS of germacrene A from yeast expressing the synthase with ERG20 [3]: co‐expressed LcTPS3, NPGAS, LsLTC2 and STpGMAS with a yeast–derived farnesyl diphosphate synthase (EGR20)
